Experimental data: ChEMBL document CHEMBL4196116, “3-Aryl-1,2,4-oxadiazole Derivatives Active Against Human Rhinovirus” (ACS Med Chem Lett, 2018)

Tests used:
[1] = Antiviral activity against Human rhinovirus A71 infected in human H1HeLa cells assessed as inhibition of viral replication after 3 days by MTT assay; assay type: functional, cell-based; settings: Rhinovirus A, H1-HeLa, 72 h
Summary of the method: (§1)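 Anti-rhinovirus EC50 against hRV-B14, -A21 and -A71 determined in H1HeLa cells. Read-out is MTT cell viability. EC50 is the concentration that inhibits viral replication by 50%. Pleconaril serves as reference.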

[2] = test system: rhinovirus B14; test: Antiviral activity against Human rhinovirus B14 infected in human H1HeLa cells assessed as inhibition of viral replication after 3 days by MTT assay; assay type: functional, organism-based; settings: Rhinovirus B, H1-HeLa, 72 h; summary of the method: as §1
[3] = test system: rhinovirus A21; test: Antiviral activity against Human rhinovirus A21 infected in human H1HeLa cells assessed as inhibition of viral replication after 3 days by MTT assay; assay type: functional, organism-based; settings: Rhinovirus A, H1-HeLa, 72 h; summary of the method: as §1
[4] = Cytotoxicity against human H1HeLa cells assessed as reduction in cell viability after 3 days by MTT assay; assay type: cell-based, H1-HeLa
[5] = Metabolic stability in human liver microsomes assessed as parent compound remaining at 1 uM after 30 mins in presence of NADPH by LC/MS/MS analysis; assay type: ADME, microsome; settings: read-out: Stability
Summary of the method: (§2)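 Phase I metabolic stability in rat or human liver microsomes, reported as % parent remaining after 30 min. Buspirone serves as reference. Values are mean ± SD of at least three independent experiments.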

[6] = Metabolic stability in rat liver microsomes assessed as parent compound remaining at 1 uM after 30 mins in presence of NADPH by LC/MS/MS analysis; assay type: ADME, microsome; settings: read-out: Stability; summary of the method: as §2
[7] = Terminal half life in Sprague-Dawley rat at 5 mg/kg, iv by LC/MS/MS analysis; assay type: ADME, organism-based; settings: in vivo, read-out: beta t1/2 (converted)
Summary of the method: (§3)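 Male Sprague–Dawley rats, n = 3, given 5 mg·kg–1 intravenously or 10 mg·kg–1 orally. Plasma deproteinized in acetonitrile and assayed by LC–MS/MS. Parameters derived from concentration–time data by noncompartmental analysis. Values reported as mean ± standard deviation.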

[8] = AUC (infinity) in Sprague-Dawley rat at 10 mg/kg, po by LC/MS/MS analysis; assay type: ADME, organism-based; design: dose 10 mg/kg, time infinity, route oral; settings: in vivo; summary of the method: as §3
[9] = Terminal half life in Sprague-Dawley rat at 10 mg/kg, po by LC/MS/MS analysis; assay type: ADME, organism-based; settings: in vivo, read-out: beta t1/2 (converted); summary of the method: as §3
[10] = Volume of distribution at steady state in Sprague-Dawley rat at 5 mg/kg, iv by LC/MS/MS analysis; assay type: ADME, organism-based; settings: in vivo, read-out: Vdss; summary of the method: as §3
[11] = AUC (infinity) in Sprague-Dawley rat at 5 mg/kg, iv by LC/MS/MS analysis; assay type: ADME, organism-based; design: dose 5 mg/kg, route intravenous, time infinity; settings: in vivo; summary of the method: as §3
[12] = AUCt in Sprague-Dawley rat at 10 mg/kg, po by LC/MS/MS analysis; assay type: ADME, organism-based; settings: in vivo; summary of the method: as §3
[13] = Tmax in Sprague-Dawley rat at 10 mg/kg, po by LC/MS/MS analysis; assay type: ADME, organism-based; settings: in vivo; summary of the method: as §3
[14] = Cmax in Sprague-Dawley rat at 10 mg/kg, po by LC/MS/MS analysis; assay type: ADME, organism-based; design: dose 10 mg/kg, route oral; settings: in vivo; summary of the method: as §3
[15] = Oral bioavailability in Sprague-Dawley rat at 10 mg/kg by LC/MS/MS analysis; assay type: ADME, organism-based; settings: in vivo; summary of the method: as §3
[16] = Clearance in Sprague-Dawley rat at 5 mg/kg, iv by LC/MS/MS analysis; assay type: ADME, organism-based; settings: in vivo; summary of the method: as §3
[17] = AUCt in Sprague-Dawley rat at 5 mg/kg, iv by LC/MS/MS analysis; assay type: ADME, organism-based; settings: in vivo; summary of the method: as §3

Compound	EC50 [1] [nM]	EC50 [2] [nM]	EC50 [3] [nM]	CC50 at 72 h [4] [nM]	further results
CNC(=O)c1cc(Oc2ccc(-c3noc(CC(C)C)n3)cc2)ccn1	340	> 23400	2200	23400	–
CNC(=O)c1cc(Oc2ccc(-c3noc(C(C)C)n3)cc2C)ccn1	2.5	73	29	8900	remaining at 0.5 h, 1 µM [5]: 9.9%; remaining at 0.5 h, 1 µM [6]: 35.1%
CNC(=O)c1cc(Oc2ccc(-c3noc(C(F)(F)F)n3)cc2)ccn1	1600	9300	> 35000	35000	–
CNC(=O)c1cc(Oc2ccc3c(C)c(C(=O)OC(C)C)sc3c2)ccn1	–	–	–	–	remaining at 0.5 h, 1 µM [5]: 42.7%; remaining at 0.5 h, 1 µM [6]: 1%
Cc1cc(-c2noc(C(C)C)n2)cc(C)c1Oc1ccnc(C(=O)N(C)C)c1	> 1800	> 1800	> 1800	1800	–
Cc1cc(CCCOc2c(C)cc(-c3noc(C(F)(F)F)n3)cc2C)on1 [PLECONARIL]	9.4	92	–	–	–
CNC(=O)c1cc(Oc2cccc(-c3noc(CC(C)C)n3)c2)ccn1	370	> 19100	2700	19100	–
CNC(=O)c1cc(Oc2ccc(-c3noc(C4CC4)n3)cc2)ccn1	50	520	400	32300	–
Cc1cc(-c2noc(C(C)C)n2)ccc1Oc1ccnc(C(=O)N(C)C)c1	> 1400	490	> 1400	1400	–
CNC(=O)c1cc(Oc2ccc(-c3noc(C)n3)cc2)ccn1	1600	33700	8700	> 100000	–
CNC(=O)c1cc(Oc2ccc(-c3noc(C4CC4)n3)cc2C)ccn1	12	340	400	20000	–
CCc1nc(-c2ccc(Oc3ccnc(C(=O)NC)c3)cc2)no1	31	1100	130	43700	–
CNC(=O)c1cc(Oc2ccc(-c3noc(COC)n3)cc2)ccn1	1700	8300	2100	63400	–
CNC(=O)c1cc(Oc2ccc3c(C)c(-c4noc(C5CC5)n4)sc3c2)ccn1	31	470	60	6800	–
CNC(=O)c1cc(Oc2c(C)cc(-c3noc(C(C)C)n3)cc2C)ccn1	11	300	69	7400	remaining at 0.5 h, 1 µM [5]: 61.1%; remaining at 0.5 h, 1 µM [6]: 37.1%
CCc1nc(-c2ccc(Oc3ccnc(C(=O)NC)c3)c(C)c2)no1	3.9	390	230	25200	–
CNC(=O)c1cc(Oc2cccc(-c3noc(C(C)C)n3)c2)ccn1	150	12800	2100	54200	–
CNC(=O)c1cc(Oc2ccc3c(C)c(-c4noc(C)n4)sc3c2)ccn1	61	650	59	> 100000	–
CCc1nc(-c2sc3cc(Oc4ccnc(C(=O)NC)c4)ccc3c2C)no1	14	430	77	5200	–
CNC(=O)c1cc(Oc2ccc3cc(-c4noc(C)n4)ccc3c2)ccn1	8.4	1700	110	6900	–
CNC(=O)c1cc(Oc2ccc(-c3noc(C(C)C)n3)c(C)c2)ccn1	3.7	66	22	30500	half-life [7]: 4.6 h; AUC(0-inf) [8]: 17400 ng·h/mL; half-life [9]: 3.2 h; remaining at 0.5 h, 1 µM [5]: 40.7%; Vd [10]: 0.611 L/kg; AUC(0-inf) [11]: 31800 ng·h/mL; remaining at 0.5 h, 1 µM [6]: 59.6%; AUC(0-t) [12]: 17400 ng·h/mL; Tmax [13]: 2.7 h; Cmax [14]: 3900 ng/mL; bioavailability [15]: 27.8%; clearance [16]: 2.63 mL/min/kg; AUC(0-t) [17]: 31300 ng·h/mL
CNC(=O)c1cc(Oc2ccc3c(C)c(-c4noc(C(C)C)n4)sc3c2)ccn1	13	73	300	5500	remaining at 0.5 h, 1 µM [5]: 69.8%; remaining at 0.5 h, 1 µM [6]: 99.2%
CNC(=O)c1cc(Oc2ccc3c(C)c(-c4noc(C(F)(F)F)n4)sc3c2)ccn1	300	2000	990	> 100000	–
CNC(=O)c1cc(Oc2ccc(-c3noc(C(C)C)n3)nc2)ccn1	6700	11500	39100	> 100000	–
O=C1CC2(CCCC2)CC(=O)N1CCCCN1CCN(c2ncccn2)CC1 [BUSPIRONE]	–	–	–	–	remaining at 0.5 h, 1 µM [5]: 3.5%; remaining at 0.5 h, 1 µM [6]: 0.1%
CNC(=O)c1cc(Oc2cccc(-c3noc(COC)n3)c2)ccn1	2000	> 100000	40300	> 100000	–
CC(C)c1nc(-c2ccc(Oc3ccnc(C(=O)N(C)C)c3)cc2)no1	> 9000	280	> 9000	9000	–
CNC(=O)c1cc(Oc2ccc(-c3noc(C(C)C)n3)cc2)ccn1	34	73	380	16100	–
